ROMK primary: modulators of human ROMK potassium channel. P48048. Tet-inducible ROMK, thallium flux fluorescence; actives lie on both sides. B-score at 10 µM. actives 2% (n = 130,000). AID 1918;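 active = signal ratio slope over the read window, or its plate-corrected B-score, at least 3 SD from the plate mean, either direction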;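 note: B-score of the F/F0 ratio slope over 7 to 12 s after thallium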
Target sequence (P48048 whole entry, looked up): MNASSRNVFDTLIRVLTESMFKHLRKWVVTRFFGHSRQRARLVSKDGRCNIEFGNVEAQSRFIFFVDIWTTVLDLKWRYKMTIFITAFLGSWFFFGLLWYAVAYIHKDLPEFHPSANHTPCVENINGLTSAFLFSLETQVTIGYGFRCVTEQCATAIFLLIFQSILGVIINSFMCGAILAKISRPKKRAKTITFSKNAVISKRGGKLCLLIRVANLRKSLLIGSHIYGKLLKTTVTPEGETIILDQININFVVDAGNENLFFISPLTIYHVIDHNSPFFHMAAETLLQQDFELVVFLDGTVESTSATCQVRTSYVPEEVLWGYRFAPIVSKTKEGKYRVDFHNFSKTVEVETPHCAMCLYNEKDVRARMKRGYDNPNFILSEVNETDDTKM
DTT redox prof: compounds producing H2O2 with reducing agent – biochemical, NIH compound library profiling, artefact control for MLSCN library redox annotation, primary screen. DTT-dependent redox cycling H2O2, phenol red/HRP absorbance; 100% = 100 µM peroxide control, 0% = buffer. activation, % at 10 µM. actives 0.03% (n = 200,000). AID 878;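 active = activation of at least 50% relative to the plate's high and low controls in the primary single-dose screen; inactive = activation below 50%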;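 note: compound incubated with DTT at 0.8 mM final as the reducing agent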
bCat nuc transl: beta-catenin nuclear translocation modulation | HeLa beta-catenin nuclear translocation, immunofluorescence imaging | nuclear translocation activity, % at 5 µM | actives 0.3% (n = 190,000);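 active = nuclear translocation activity above 50% at 5 µM, with a well cell count of 50 or more; inconclusive = wells under 50 cells across six images, flagged as toxic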;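 note: per-cell ratio of nuclear to cytoplasmic median beta-catenin stain intensity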
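System: HeLa cells, endogenous beta-catenin; compound dosing: 5 µM primary single dose, 0.1% DMSO, 0.02–20 µM confirmation series; incubation: 24 h compound exposure at 37°C, 5% CO2; signal: beta-catenin immunofluorescence imaging with DAPI; evaluation: % activation, nuclear-to-cytoplasmic median beta-catenin signal ratio per cell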
KCC2 mod: KCC2 (human) Cl- transport modulation; Q9H2X9; KCC2 cells, thallium flux FluoZin-2 fluorescence; B-score of Tl+ flux slope (higher = more flux/activation; lower = inhibition) at 10 µM; actives 2.2% (n = 190,000); AID 1456;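 active = thallium flux slope and its plate-corrected score both differing from the plate sample mean at a set confidence after two filtering rounds, in either direction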;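 note: slope of fluorescence scaled to starting intensity during 10 to 20 s after thallium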
MT stabilize HCS: stabilizes microtubules in HeLa cells | HeLa tubulin immunostaining HCS, 24 h; share of cells brighter than vehicle mean+2SD | % tubulin-high responders, % at 10 µM | actives 0.83% (n = 200,000) | AID 2205;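 active = plate Z-score above 3 for both tubulin-high and condensed-nucleus cell shares, with cell loss under 80%, at 10 µM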;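 note: anti alpha tubulin signal scored within the nucleus-defined area of each cell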
KCC2 sec1: confirmation of human KCC2 transport modulators. shares compounds with KCC2 mod. HEK293-KCC2, thallium flux, FluoZin2 fluorescence; active compounds read high. normalised thallium flux (F/F0 slope) at 10 µM. actives 15% (n = 3,700). AID 1713;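 active = thallium flux slope above the same plate's solvent-only control mean plus 3 SD; inconclusive = the two replicate wells disagree; inactive = no significant difference from solvent-only control wells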
KCC2 bumet counter: thallium flux persisting under bumetanide in KCC2 cells, counter-screen secondary assay. normalized thallium flux at 10 µM. actives 49% (n = 3,700). HEK293-KCC2 + bumetanide/ouabain, thallium flux FluoZin2; active compounds read high. shares compounds with KCC2 mod;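 active = thallium entry rate above the same plate's blocked-transporter control wells by more than 3 SD; inconclusive = the two repeat wells disagree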;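 note: raw slope of fluorescence over initial fluorescence between 10 and 20 s after thallium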
KCC2 secondary2: confirmation of human KCC2 transport modulators. actives 23% (n = 3,700). shares compounds with KCC2 mod. HEK293-KCC2, thallium flux FluoZin2 fluorescence; actives lie on both sides; F/F0 rise rate, 10–20 s post-thallium. normalized thallium flux at 10 µM;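 active = thallium flux slope more than 3 SD above or below the plate's solvent-only control mean, mostly below; inconclusive = the two repeat wells disagreed; inactive = no significant shift from solvent-only controls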
HEK counter1: acts in parental HEK cells, KCC2 counter-screen; thallium flux rate (normalised fluorescence) at 10 µM; AID 1716; actives 46% (n = 3,700); HEK293 parental cells, thallium flux FluoZin2, ouabain; baseline-ratio fluorescence slope, 10–20 s after thallium; shares compounds with KCC2 mod;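 active = thallium flux rate significantly above the same plate's solvent-only control wells, beyond their mean plus 3 SD; inconclusive = the two replicate wells gave conflicting results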
KCC2 ouabain: confirmation of human KCC2 modulators with ouabain | AID 1717 | raw Tl+ flux slope (below DMSO = inhibition, above = activation) at 10 µM | actives 48% (n = 3,700) | shares compounds with KCC2 mod | HEK293-KCC2, thallium flux FluoZin2 fluorescence; bidirectional: low = inhibitor, high = activator;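 active = thallium flux slope beyond 3 SD from same-plate DMSO control mean in most replicates, usually higher, sometimes lower; inconclusive = repeat tests gave conflicting results; inactive = no significant difference from controls in most replicates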;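 note: slope of initial-normalized fluorescence between seconds 10 and 20 after thallium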
HEK293 Tl flux2: acts in parental HEK cells, second KCC2 counter-screen; shares compounds with KCC2 mod; thallium flux slope at 10 µM; actives 33% (n = 3,700); AID 1718; HEK293 parental, thallium flux FluoZin-2 fluorescence slope;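 active = thallium flux slope above the same plate's solvent-control mean plus 3 SD in both duplicate wells; inconclusive = duplicate wells that disagreed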;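 note: run without ouabain in cells lacking the KCC2 cotransporter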
A number is an active result; - = inactive; ? = inconclusive; . = no result given. Sampled rows, rich in hits. Any-hit rate of the full collection: about 3.7%.

SMILES	ROMK primary	DTT redox prof	bCat nuc transl	KCC2 mod	MT stabilize HCS	KCC2 sec1	KCC2 bumet counter	KCC2 secondary2	HEK counter1	KCC2 ouabain	HEK293 Tl flux2
Cc1cc(C)n(C(=O)CCCn2cc([N+](=O)[O-])cn2)n1	-	-	-	-	-	.	.	.	.	.	.
O=C(CCC(=O)N(CC(=O)NC1CCCCC1)Cc1cccs1)Nc1nccs1	.	.	-	-	.	.	.	.	.	.	.
CC1Cc2ccccc2N1C(=O)CSc1ncc(-c2ccc(F)cc2)n1C (stereo not drawn)	.	-	.	-4.17	-	-	-	0.0239	0.00601	0.0132	?
CCOC(=O)C1=C(C)OC(N)=C(C#N)C1c1cccc(C)c1 (stereo not drawn)	-	-	-	-	-	.	.	.	.	.	.
O=S(=O)(NCCc1ccccc1F)c1cccc(S(=O)(=O)N2CCOCC2)c1	.	-	-	.	-	-	-	0.026	-	?	-
CCOc1ccccc1NC(=S)N(CCCN1CCOCC1)Cc1cn(C)c2ccccc12	-	-	-	-4.7	-	-	-	-	?	-	-
O=C1CCN1C1(C(=O)NC2CCCCC2)CCCC1	-	-	.	-	-	.	.	.	.	.	.
C=C(C)c1cccc(C(C)(C)NC(=O)N2CCC(C(N)=O)CC2)c1	-	-	-	-3.19	-	-	?	-	-	-	-
N#C/C(=C\c1ccncc1)c1nc2ccccc2o1	-	.	-	-	.	.	.	.	.	.	.
Cc1c(NC(=O)NCCN2C(=O)C3C4C=CC(C4)C3C2=O)c(=O)n(-c2ccccc2)n1C (stereo not drawn)	.	-	.	-	-	.	.	.	.	.	.
COC(=O)C1=C(C(=O)OC)C(c2cc(Cl)ccc2O)c2sc(=O)[nH]c2S1 (stereo not drawn)	.	-	-	-4.4	-	-	-	?	?	0.014	?
CC1(C)NC(=O)N(CC(=O)Nc2nc(-c3ccc(F)cc3)cs2)C1=O	-	-	-	-4.91	-	-	-	0.0244	-	0.0126	?
Cc1[nH]n(C(N)=S)c(=O)c1N=Nc1cc(-c2ccc(Br)cc2)[nH]n1	-	-	-	-6.9	-	-	-	-	0.0056	0.011	-
COc1ccc(O[C@H]2C=C[C@@H](c3ccccc3)O[C@@H]2CO/N=C(\C)CCN2CCc3nc(-c4ccccc4)c(-c4ccccc4)cc3C2)cc1	-	-	.	-	-	.	.	.	.	.	.
CCN(CC)/C(Sc1ccccc1)=C(\C(Cl)=C(Cl)Cl)[N+](=O)[O-]	.	-	.	-4.92	-	-	?	?	0.00637	?	-
CC(=O)Nc1nnc(-c2ccco2)o1	-	-	-	-	-	.	.	.	.	.	.
O=C(Nc1ccccc1)NC1(C(=O)NCc2cccs2)CCCCC1	.	-	-	.	-	.	.	.	.	.	.
COc1cc(C(=O)NCc2nnc(SCC(=O)N3CCOCC3)o2)cc(OC)c1OC	-	-	-	-	-	.	.	.	.	.	.
N#C/C(=C\c1ccc(-c2cccc([N+](=O)[O-])c2)o1)C(=O)Nc1nc(-c2cccs2)cs1	.	.	-	4	.	-	0.0099	-	0.018	?	-
COc1ccccc1Nc1n[nH]c(=S)s1	-	-	-	-	-	.	.	.	.	.	.
CCn1c(=O)cc(OCC(=O)N2CCN(c3cccc(C(F)(F)F)c3)CC2)c2ccccc21	.	-	-	-	-	-	-	-	-	?	-
CN(C(=O)COC(=O)c1nc(Cl)c(Cl)c(Cl)c1Cl)C1CCS(=O)(=O)C1 (stereo not drawn)	-	-	-	-	-	.	.	.	.	.	.
CCOC(=O)/C=c1\s/c(=C\c2c(OCC)ccc3ccccc23)c(=O)n1CC(=O)NCC1CCCO1 (stereo not drawn)	.	-	-	.	-	.	.	.	.	.	.
Cc1cc(C)c2nc(SCC(=O)NCC3CCCO3)c(C#N)cc2c1 (stereo not drawn)	-	-	-	.	-	.	.	.	.	.	.
COc1ccc(C2c3c(oc4ccc(Cl)cc4c3=O)C(=O)N2CCN2CCOCC2)cc1 (stereo not drawn)	.	.	-	-	.	.	.	.	.	.	.
SMILES	ROMK primary	DTT redox prof	bCat nuc transl	KCC2 mod	MT stabilize HCS	KCC2 sec1	KCC2 bumet counter	KCC2 secondary2	HEK counter1	KCC2 ouabain	HEK293 Tl flux2
COC(=O)c1ccc(-c2nc3ccccc3o2)cc1	.	.	-	.	.	.	.	.	.	.	.
Cc1c(Cl)cccc1Nc1ccccc1C(=O)O	-	-	-	4.6	-	?	0.024	-	0.013	?	-
O=C(CSc1nnc(-c2c[nH]c3ccccc23)o1)N1CCCCC1	.	-	-	-3.1	-	-	?	0.029	-	0.021	-
CC1(C)COCN1S(=O)(=O)c1ccc(C(=O)Nc2nnc(-c3ccc(Cl)s3)o2)cc1	.	-	-	14.5	-	?	0.0397	-	?	0.0353	-
CCn1nc(C(=O)OCC(=O)c2ccc(F)cc2)c2ccccc2c1=O	-	-	-	-5.36	-	-	-	-	?	?	-
Cc1[nH]c2ccccc2c1C(=O)C(=O)NCc1ccco1	-	-	-	-	-	.	.	.	.	.	.
CCN(CC)c1ccc(C(=O)Nc2cccc(F)c2)cc1	.	-	-	-3.3	-	-	-	-	?	-	-
CCN1CCN(C(=O)C2CCN(C(=O)c3cc4sccc4n3CC)CC2)CC1	.	-	-	-	-	.	.	.	.	.	.
c1coc(CNc2c3c(nc4ccccc24)CCC3)c1	-	-	-	7.31	-	-	-	-	0.00651	0.0162	-
S=C(NCCc1ccccc1)N/N=C/c1cccc(Cl)c1Cl	.	-	-	4.4	-	-	0.013	0.039	0.011	0.03	-
CCOC(=O)Cc1csc(NC(=S)NC(=O)c2ccc(Cl)cc2)n1	-	-	-	9.97	-	-	0.0432	0.0416	0.0421	0.0584	0.0204
Cc1ccc(C)c(NC(=S)NNC(=O)c2sccc2C)c1	-	-	-	4.1	-	-	0.026	-	?	0.031	-
CCOC(=O)CN(C(=O)c1ccccc1[N+](=O)[O-])C(C)(C)C	.	.	-	-	.	.	.	.	.	.	.
COC(=O)c1ccc2c(=O)n(-c3ccccc3)c(=S)[nH]c2c1	-	-	-	11	-	-	0.022	-	0.021	0.025	0.023
CO/N=C/NC(=O)c1c(OC)ccnc1Oc1cccc(C(F)(F)F)c1	.	-	-	.	-	.	.	.	.	.	.
CC(c1ccccc1)n1c(-c2cccs2)nc2c(c(=O)c3ccccc3n2C)c1=O (stereo not drawn)	.	.	-	-3.6	.	-	-	-	0.0057	-	-
O=C(N/N=C/c1ccc(Br)s1)c1cccs1	.	.	-	112	.	0.014	0.086	-	0.04	0.049	0.034

High-throughput results as filed in PubChem.
